Laboratory results: paper PMC9463105 (Chemmedchem, 2022)

Test system: HCMV ADCREGFP virus
Test: HCMV replication assay
Type: cell-based, Human cytomegalovirus (HCMV)
Conditions: HFF cells, triplicate, mean

Row | SMILES | Cell‐based assays [at 10 μM] Inhibition %
1 | COCCNC(=O)c1nc(Cl)c2cccnc2c1O [Compound 15f] | insignificant

Target: T1, HCMV pUL89‐C (Human cytomegalovirus, UniProt P16732)
T1 sequence (P16732 418-674 limits assumed): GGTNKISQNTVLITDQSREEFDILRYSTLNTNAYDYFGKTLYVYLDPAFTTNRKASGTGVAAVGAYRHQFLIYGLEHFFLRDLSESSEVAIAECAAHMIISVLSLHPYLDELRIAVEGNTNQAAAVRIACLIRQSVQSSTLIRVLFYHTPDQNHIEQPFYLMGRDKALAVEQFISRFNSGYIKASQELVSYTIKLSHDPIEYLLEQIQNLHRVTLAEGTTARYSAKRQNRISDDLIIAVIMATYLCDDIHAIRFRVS
Test: In vitro pUL89‐C endonuclease assay
Type: biochemical
Conditions: IC50, dose response, duplicate

Row | SMILES | IC50 [µM]
2 | O=C(NCc1ccc(F)cc1)c1nc(Cl)c2cccnc2c1O [Compound 15a] | 4.3 ± 1.2
3 | O=C(NCc1ccc(Cl)c(Cl)c1)c1nc(Cl)c2cccnc2c1O [Compound 15b] | 13 ± 3.8
4 | COCCNC(=O)c1nc(Cl)c2cccnc2c1O [Compound 15f] | 5.7 ± 0.39
5 | COc1cccc(-c2nc(C(=O)NCc3ccc(C)cc3)c(O)c3ncccc23)c1 [Compound 16b] | 24 ± 5.4

Same assay, conditions: read-out: Nuclease inhibition % at 10 μM

Row | inhibition at 10 µM [%] | SMILES
6 | 52 ± 3.6 | COc1cccc(-c2nc(C(=O)NCc3ccc(C)cc3)c(O)c3ncccc23)c1 [Compound 16b]
7 | 17 ± 8.7 | O=C(NCc1ccc(F)cc1)c1nc(-c2ccccc2F)c2cccnc2c1O [Compound 16d]
8 | 8.2 ± 1.9 | O=C(NCc1ccc(F)cc1)c1nc(-c2cccc(Cl)c2)c2cccnc2c1O [Compound 16e]

The remaining lines, values behind:

Row | SMILES | inhibition at 10 µM [%]
9 | COC(=O)c1nc(Cl)c2cccnc2c1O [Compound 13] | 16 ± 2.5
10 | O=C(O)c1nc(-c2ccc(C(F)(F)F)cc2)c2cccnc2c1O [Compound 14] | 19 ± 0.1
11 | O=C(NCc1ccc(F)cc1)c1nc(Cl)c2cccnc2c1O [Compound 15a] | 49 ± 4.7
12 | O=C(NCc1ccc(Cl)c(Cl)c1)c1nc(Cl)c2cccnc2c1O [Compound 15b] | 33 ± 5.3
13 | O=C(NCc1ccc(F)c(Cl)c1)c1nc(Cl)c2cccnc2c1O [Compound 15c] | 15 ± 2
14 | Cc1ccc(CNC(=O)c2nc(Cl)c3cccnc3c2O)cc1 [Compound 15d] | 66 ± 13
15 | COCCNC(=O)c1nc(Cl)c2cccnc2c1O [Compound 15f] | 51 ± 14
16 | Cc1ccc(CNC(=O)c2nc(-c3ccccc3)c3cccnc3c2O)cc1 [Compound 16a] | 71 ± 2.4

Test system: not listed separately
Test: Cell viability assay
Type: cell-based
Conditions: human, HFF cells

Row | SMILES | CC50 at 7 days [µM]
17 | Nc1nc(O)c2ncn(COC(CO)CO)c2n1 [Compound 1, ganciclovir, reference compound] | > 50
18 | O=C(NCc1ccc(F)cc1)c1nc(Cl)c2cccnc2c1O [Compound 15a] | 60 ± 2.4
19 | O=C(NCc1ccc(Cl)c(Cl)c1)c1nc(Cl)c2cccnc2c1O [Compound 15b] | > 50
20 | Cc1ccc(CNC(=O)c2nc(Cl)c3cccnc3c2O)cc1 [Compound 15d] | > 50
21 | Cc1ccc(CNC(=O)c2nc(-c3ccccc3)c3cccnc3c2O)cc1 [Compound 16a] | > 100
22 | COc1cccc(-c2nc(C(=O)NCc3ccc(C)cc3)c(O)c3ncccc23)c1 [Compound 16b] | > 60

Same assay, conditions: human, HFF cells, Cell‐based assays [at 10 μM] Cell viability %, 10 μM, triplicate, mean

Row | SMILES | viability at 7 days, 10 µM [%]
23 | COC(=O)c1nc(Cl)c2cccnc2c1O [Compound 13] | 96 ± 1
24 | O=C(O)c1nc(-c2ccc(C(F)(F)F)cc2)c2cccnc2c1O [Compound 14] | 97 ± 0.9
25 | O=C(NCc1ccc(F)cc1)c1nc(Cl)c2cccnc2c1O [Compound 15a] | 97 ± 2.3
26 | O=C(NCc1ccc(Cl)c(Cl)c1)c1nc(Cl)c2cccnc2c1O [Compound 15b] | 95 ± 1
27 | O=C(NCc1ccc(F)c(Cl)c1)c1nc(Cl)c2cccnc2c1O [Compound 15c] | 100 ± 5.7
28 | Cc1ccc(CNC(=O)c2nc(Cl)c3cccnc3c2O)cc1 [Compound 15d] | 96 ± 1.5
29 | COCCNC(=O)c1nc(Cl)c2cccnc2c1O [Compound 15f] | 96 ± 2.1
30 | Cc1ccc(CNC(=O)c2nc(-c3ccccc3)c3cccnc3c2O)cc1 [Compound 16a] | 99 ± 2.6
31 | COc1cccc(-c2nc(C(=O)NCc3ccc(C)cc3)c(O)c3ncccc23)c1 [Compound 16b] | 76 ± 1.7
32 | O=C(NCc1ccc(F)cc1)c1nc(-c2ccccc2F)c2cccnc2c1O [Compound 16d] | ≤ 70
33 | O=C(NCc1ccc(F)cc1)c1nc(-c2cccc(Cl)c2)c2cccnc2c1O [Compound 16e] | ≤ 70

Target: T2, pUL89‐C (Human cytomegalovirus, UniProt P16732)
T2 sequence (P16732 418-674 limits assumed): T1 sequence (P16732 418-674 limits assumed)
Test: pUL89‐C thermal shift assay
Type: binding, Human cytomegalovirus (HCMV)
Conditions: 20 μM compound, compared to DMSO control
Summary of the method: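 pUL89-C was expressed in E. coli and Ni-purified via a C-terminal His tag. Test compound (20 μM) was incubated with 4 μg of this protein in 5 mM MnCl2, 30 mM Tris pH 8, 50 mM NaCl for 25 min at room temperature, with 1% DMSO final. Sypro Orange was the dye. ΔTm is the mean derivative Tm vs DMSO vehicle, triplicates, with at least two independent determinations.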

Row | SMILES | ΔTm (thermal shift)
34 | O=C(NCc1ccc(F)cc1)c1nc(Cl)c2cccnc2c1O [Compound 15a] | > 0
35 | Cc1ccc(CNC(=O)c2nc(Cl)c3cccnc3c2O)cc1 [Compound 15d] | > 0
36 | Cc1ccc(CNC(=O)c2nc(-c3ccccc3)c3cccnc3c2O)cc1 [Compound 16a] | > 0
